Results: ChEMBL document CHEMBL1275350, “First in class, potent, and orally bioavailable NADPH oxidase isoform 4 (Nox4) inhibitors for the treatment of idiopathic pulmonary fibrosis” (J Med Chem, 2010)
pIC50, pKi: −log10 of the molar value.

What was measured:
[1] = Permeability across human Caco-2 cell membrane at 10 uM after 2 hrs; type: ADME, cell-based
In short: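 Caco-2 monolayers grown 20 days in DMEM, used when TEER >800 Ω·cm2. Dosed at 10 μM final in HBSS pH 6.5 with 1% DMSO, apical-to-basolateral and basolateral-to-apical. Incubated 2 h at 37 °C, both compartments sampled, LC-MS/MS with five-point calibration. Papp = (dQ/dt)/(C0A).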

Cytochrome P450 2C19 = Cytochrome P450 2C19 (Homo sapiens, UniProt P33261); assay: Inhibition of human CYP2C19; type: ADME
In short: (§1)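 Recombinant human CYP isoforms with isoform-specific probe substrates and NADPH. Compound at 0.1–25 μM, final DMSO 0.3%. Metabolites measured by mass spectrometry, except CYP1A2, which used a fluorescent metabolite. IC50 derived from the decrease in metabolite formation compared with vehicle control.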

Cytochrome P450 2C9 = Cytochrome P450 2C9 (Homo sapiens, UniProt P11712); assay: Inhibition of human CYP2C9; type: ADME; in short: as §1
NADPH oxidase 4 = target: T1, NADPH oxidase 4 (Homo sapiens, UniProt Q9NPH5); assay: Inhibition of human NOX4 overexpressed in T-REx-293 cell membrane assessed as ROS production by cell free assay in presence of NADPH; settings: in the assay text read “T-REx-293 cell membrane” for “human PMN cell membrane”
T1 sequence (Q9NPH5 whole entry): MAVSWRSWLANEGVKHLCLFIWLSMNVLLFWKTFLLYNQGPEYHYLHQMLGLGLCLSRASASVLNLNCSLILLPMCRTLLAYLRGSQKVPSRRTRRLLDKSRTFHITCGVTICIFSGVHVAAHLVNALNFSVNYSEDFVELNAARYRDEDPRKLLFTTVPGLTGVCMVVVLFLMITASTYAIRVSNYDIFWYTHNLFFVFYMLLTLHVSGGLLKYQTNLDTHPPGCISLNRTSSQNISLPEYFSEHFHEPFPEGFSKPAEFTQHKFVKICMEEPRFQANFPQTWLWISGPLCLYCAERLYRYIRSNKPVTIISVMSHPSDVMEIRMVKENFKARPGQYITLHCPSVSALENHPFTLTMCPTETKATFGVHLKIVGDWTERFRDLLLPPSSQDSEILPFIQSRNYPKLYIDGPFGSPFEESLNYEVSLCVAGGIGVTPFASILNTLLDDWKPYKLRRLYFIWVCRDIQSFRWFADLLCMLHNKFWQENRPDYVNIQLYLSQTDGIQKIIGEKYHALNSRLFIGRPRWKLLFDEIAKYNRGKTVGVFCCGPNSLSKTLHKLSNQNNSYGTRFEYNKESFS
In short: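 hNOX4 T-REx-293 cells induced with tetracycline (1 μg/mL, 24 h), sonicated in sucrose/NaCl/EGTA PBS buffer pH 7.4, membranes taken from a sucrose gradient. NADPH-triggered ROS measured by Amplex Red/HRP in PBS, with compound at 1 nM–100 μM, 20 min at 37 °C. Ki by Cheng-Prusoff from ≥3 triplicate experiments.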

[2] = Intrinsic clearance in Sprague-Dawley rat liver microsomes assessed per mg of protein at 0.5 uM; type: ADME, Microsome
In short: (§2)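 Phase I stability assay in pooled liver microsomes (human: male and female; rat: male Sprague-Dawley). Microsomes at 0.5 mg/mL final in 0.1 M phosphate pH 7.4. Compound 0.5 μM final, 0.25% DMSO. Preincubated at 37 °C, reaction started with 1 mM NADPH. Sampled at 0, 5, 15, 30 and 45 min, with a 45 min minus-NADPH control. Methanol quench with internal standard, LC/MS-MS, intrinsic clearance calculated.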

[3] = Intrinsic clearance in human liver microsomes assessed as per mg of protein at 0.5 uM; type: ADME, Microsome; in short: as §2
Cytochrome P450 3A4 = Cytochrome P450 3A4 (Homo sapiens, UniProt P08684); assay: Inhibition of human CYP3A4; type: ADME; in short: as §1
Cytochrome P450 2C8 = Cytochrome P450 2C8 (Homo sapiens, UniProt P10632); assay: Inhibition of human CYP2C8; type: ADME; in short: as §1
NADPH oxidase 2 = NADPH oxidase 2 (Homo sapiens, UniProt P04839); assay: Inhibition of human NOX2 overexpressed in […] cell membrane assessed as ROS production by cell free assay in presence of NADPH
In short: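 Nox2 source: membranes from human polymorphonuclear cells, sonicated and collected at the 17/40% sucrose interface. ROS read by Amplex Red/HRP in PBS after NADPH addition, with compound at 1 nM–100 μM for 20 min at 37 °C. Background taken without membranes or agonist. Ki via Cheng-Prusoff, mean of ≥3 experiments in triplicate.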

[4] = Tmax in Sprague-Dawley rat at 10 mg/kg, po; type: ADME, organism-based; set-up: dose 10 mg/kg, route oral; settings: in vivo
In short: (§3)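 Parallel design in male rats, three per group. Group 1: 5 mg/kg iv in EDPW (10% EtOH, 10% DMA, 30% PG, 50% water). Group 2: 10 mg/kg oral in aqueous 0.5% CMC with 0.25% Tween 20. Carotid cannula blood drawn up to 24 h. Plasma measured by LC/MS/MS (LLOQ 1.00 ng/mL), noncompartmental analysis.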

[5] = Half life in Sprague-Dawley rat at 10 mg/kg, po; type: ADME, organism-based; set-up: dose 10 mg/kg, route oral; settings: in vivo
In short: (§4)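 Parallel design with six male rats: three given 5 mg/kg iv in EDPW (10% EtOH, 10% DMA, 30% PG, 50% water), three given 10 mg/kg orally in aqueous 0.5% CMC with 0.25% Tween 20. Carotid cannula blood sampled up to 24 h. Plasma levels by LC/MS/MS (LLOQ 1.00 ng/mL). Noncompartmental analysis.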

[6] = Half life in Sprague-Dawley rat at 5 mg/kg, sc; type: ADME, organism-based; set-up: dose 5 mg/kg, route subcutaneous; settings: in vivo
[7] = Bioavailability in Sprague-Dawley rat at 5 mg/kg, sc; type: ADME, organism-based; settings: in vivo
[8] = target: Xanthine dehydrogenase/oxidase (Homo sapiens, UniProt P47989); assay: Inhibition of xanthine oxidase by in vitro enzymatic assay in presence of xanthine
In short: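 Cell-free Amplex Red read-out: xanthine oxidase incubated in PBS with Amplex Red, HRP and cofactors; ROS production started by adding xanthine. Compound at rising concentrations from 1 nM to 100 μM, 20 min at 37 °C, then read on a plate reader. Background taken without enzyme or without agonist. Ki by Cheng-Prusoff, mean of at least three experiments run in triplicate.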

[9] = AUC (infinity) in Sprague-Dawley rat at 1 mg/kg, iv; type: ADME, organism-based; set-up: time infinity, dose 1 mg/kg, route intravenous; settings: plasma
[10] = Oral bioavailability in Sprague-Dawley rat at 10 mg/kg; type: ADME, organism-based; settings: in vivo; in short: as §3
[11] = Tmax in Sprague-Dawley rat at 1 mg/kg, iv; type: ADME, organism-based; set-up: dose 1 mg/kg, route intravenous; settings: in vivo
Rattus norvegicus = assay: Hepatic blood flow in Sprague-Dawley rat at 5 mg/kg, iv; type: ADME, organism-based, Liver; set-up: dose 5 mg/kg, route intravenous; settings: in vivo
[12] = Cmax in Sprague-Dawley rat at 5 mg/kg, sc; type: ADME, organism-based; set-up: dose 5 mg/kg, route subcutaneous; settings: in vivo
[13] = Clearance in Sprague-Dawley rat at 1 mg/kg, iv; type: ADME, organism-based; set-up: dose 1 mg/kg, route intravenous; settings: in vivo
[14] = Cmax in Sprague-Dawley rat at 10 mg/kg, po; type: ADME, organism-based; set-up: dose 10 mg/kg, route oral; settings: in vivo; in short: as §4
[15] = Volume of distribution at steady state in Sprague-Dawley rat at 1 mg/kg, iv; type: ADME, organism-based; set-up: dose 1 mg/kg, route intravenous; settings: in vivo, read-out: Vdss
[16] = Cmax in Sprague-Dawley rat at 1 mg/kg, iv; type: ADME, organism-based; set-up: dose 1 mg/kg, route intravenous; settings: in vivo
[17] = Tmax in Sprague-Dawley rat at 5 mg/kg, sc; type: ADME, organism-based; set-up: dose 5 mg/kg, route subcutaneous; settings: in vivo
[18] = AUC (infinity) in Sprague-Dawley rat at 10 mg/kg, po; type: ADME, organism-based; set-up: time infinity, dose 10 mg/kg, route oral; settings: plasma; in short: as §4
[19] = AUC (infinity) in Sprague-Dawley rat at 5 mg/kg, sc; type: ADME, organism-based; set-up: time infinity, dose 5 mg/kg, route subcutaneous; settings: plasma
[20] = Half life in Sprague-Dawley rat at 1 mg/kg, iv; type: ADME, organism-based; set-up: dose 1 mg/kg, route intravenous; settings: in vivo
[21] = Clearance in Sprague-Dawley rat at 5 mg/kg, iv; type: ADME, organism-based; set-up: dose 5 mg/kg, route intravenous; settings: in vivo; in short: as §4
[22] = Half life in Sprague-Dawley rat at 5 mg/kg, iv; type: ADME, organism-based; set-up: dose 5 mg/kg, route intravenous; settings: in vivo; in short: as §4
[23] = Cmax in Sprague-Dawley rat at 5 mg/kg, iv; type: ADME, organism-based; set-up: dose 5 mg/kg, route intravenous; settings: in vivo; in short: as §4
[24] = AUC (infinity) in Sprague-Dawley rat at 5 mg/kg, iv; type: ADME, organism-based; set-up: time infinity, dose 5 mg/kg, route intravenous; settings: plasma; in short: as §4
[25] = Volume of distribution at steady state in Sprague-Dawley rat at 5 mg/kg, iv; type: ADME, organism-based; set-up: dose 5 mg/kg, route intravenous; settings: in vivo, read-out: Vdss; in short: as §3
[26] = Clearance in Sprague-Dawley rat at 10 mg/kg, po; type: ADME, organism-based; set-up: dose 10 mg/kg, route oral; settings: in vivo; in short: as §4

Cytochrome P450 2C19, sequence (P33261 whole entry, canonical isoform): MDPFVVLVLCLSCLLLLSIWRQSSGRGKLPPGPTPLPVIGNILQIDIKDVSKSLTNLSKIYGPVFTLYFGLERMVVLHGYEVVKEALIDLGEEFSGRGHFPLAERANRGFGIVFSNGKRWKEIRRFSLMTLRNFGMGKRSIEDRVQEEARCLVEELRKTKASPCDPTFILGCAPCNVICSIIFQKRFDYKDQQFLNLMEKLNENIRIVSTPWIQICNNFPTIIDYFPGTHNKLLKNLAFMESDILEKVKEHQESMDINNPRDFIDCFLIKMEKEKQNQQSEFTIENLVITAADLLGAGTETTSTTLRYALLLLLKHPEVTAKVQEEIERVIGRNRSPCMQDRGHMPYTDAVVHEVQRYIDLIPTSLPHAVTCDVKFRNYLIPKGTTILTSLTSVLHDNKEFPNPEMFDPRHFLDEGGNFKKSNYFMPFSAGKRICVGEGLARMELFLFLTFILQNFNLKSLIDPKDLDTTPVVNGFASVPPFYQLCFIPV
Cytochrome P450 2C9, sequence (P11712 whole entry): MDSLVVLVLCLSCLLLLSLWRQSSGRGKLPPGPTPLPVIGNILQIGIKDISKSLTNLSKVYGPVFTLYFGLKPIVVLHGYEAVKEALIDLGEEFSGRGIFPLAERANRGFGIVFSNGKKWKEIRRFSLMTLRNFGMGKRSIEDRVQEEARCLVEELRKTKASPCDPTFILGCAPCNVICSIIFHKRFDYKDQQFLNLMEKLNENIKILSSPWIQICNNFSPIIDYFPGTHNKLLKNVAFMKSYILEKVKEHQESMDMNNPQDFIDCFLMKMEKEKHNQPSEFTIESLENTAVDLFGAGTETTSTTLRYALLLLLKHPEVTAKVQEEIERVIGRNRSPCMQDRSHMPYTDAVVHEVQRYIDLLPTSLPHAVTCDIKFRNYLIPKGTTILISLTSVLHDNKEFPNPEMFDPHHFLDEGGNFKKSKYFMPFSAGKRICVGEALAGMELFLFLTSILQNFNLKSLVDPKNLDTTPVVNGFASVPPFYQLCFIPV
Cytochrome P450 2C8, sequence (P10632 whole entry): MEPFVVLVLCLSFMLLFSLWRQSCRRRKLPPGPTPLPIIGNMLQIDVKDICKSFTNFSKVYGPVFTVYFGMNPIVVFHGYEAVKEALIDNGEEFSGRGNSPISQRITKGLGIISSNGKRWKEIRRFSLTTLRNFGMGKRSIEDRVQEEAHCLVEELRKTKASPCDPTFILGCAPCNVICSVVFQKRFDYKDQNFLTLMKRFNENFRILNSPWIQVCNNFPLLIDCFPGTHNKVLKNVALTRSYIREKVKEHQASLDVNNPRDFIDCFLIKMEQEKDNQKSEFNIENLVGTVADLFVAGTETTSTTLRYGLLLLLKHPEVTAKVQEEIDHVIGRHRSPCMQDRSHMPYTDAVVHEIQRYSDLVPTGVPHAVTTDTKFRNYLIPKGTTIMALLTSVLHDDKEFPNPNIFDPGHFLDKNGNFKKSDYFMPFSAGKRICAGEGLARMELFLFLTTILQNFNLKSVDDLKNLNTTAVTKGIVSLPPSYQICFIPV
NADPH oxidase 2, sequence (P04839 whole entry): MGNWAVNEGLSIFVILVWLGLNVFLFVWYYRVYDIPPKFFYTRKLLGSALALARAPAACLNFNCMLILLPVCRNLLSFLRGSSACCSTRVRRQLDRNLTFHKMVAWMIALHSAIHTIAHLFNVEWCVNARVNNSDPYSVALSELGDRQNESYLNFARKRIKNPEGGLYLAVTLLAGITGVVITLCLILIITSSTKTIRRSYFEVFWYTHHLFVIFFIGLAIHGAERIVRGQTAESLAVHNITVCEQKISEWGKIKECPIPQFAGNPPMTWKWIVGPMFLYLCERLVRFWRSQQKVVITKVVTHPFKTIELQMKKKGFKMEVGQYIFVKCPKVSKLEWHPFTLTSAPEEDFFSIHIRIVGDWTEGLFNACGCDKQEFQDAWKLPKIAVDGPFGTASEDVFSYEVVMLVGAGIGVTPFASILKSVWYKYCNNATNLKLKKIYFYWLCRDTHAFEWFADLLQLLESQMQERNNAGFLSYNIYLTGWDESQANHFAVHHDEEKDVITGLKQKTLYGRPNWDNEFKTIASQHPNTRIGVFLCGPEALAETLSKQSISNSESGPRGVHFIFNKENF
Cytochrome P450 3A4, sequence (P08684 whole entry): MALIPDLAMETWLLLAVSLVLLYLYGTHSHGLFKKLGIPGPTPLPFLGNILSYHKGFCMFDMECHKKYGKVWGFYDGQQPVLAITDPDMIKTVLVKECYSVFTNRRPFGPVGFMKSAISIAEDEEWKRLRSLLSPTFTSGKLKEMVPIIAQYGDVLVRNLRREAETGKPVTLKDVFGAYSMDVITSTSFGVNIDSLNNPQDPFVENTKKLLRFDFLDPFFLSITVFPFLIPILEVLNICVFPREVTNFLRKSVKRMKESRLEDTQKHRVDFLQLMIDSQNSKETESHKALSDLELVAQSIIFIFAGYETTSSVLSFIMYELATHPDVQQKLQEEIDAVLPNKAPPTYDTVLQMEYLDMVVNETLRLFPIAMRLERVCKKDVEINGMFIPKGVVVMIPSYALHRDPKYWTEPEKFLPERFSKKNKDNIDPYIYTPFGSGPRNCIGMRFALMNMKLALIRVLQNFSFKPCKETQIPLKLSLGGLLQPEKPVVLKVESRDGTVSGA
Xanthine dehydrogenase/oxidase, sequence (P47989 whole entry): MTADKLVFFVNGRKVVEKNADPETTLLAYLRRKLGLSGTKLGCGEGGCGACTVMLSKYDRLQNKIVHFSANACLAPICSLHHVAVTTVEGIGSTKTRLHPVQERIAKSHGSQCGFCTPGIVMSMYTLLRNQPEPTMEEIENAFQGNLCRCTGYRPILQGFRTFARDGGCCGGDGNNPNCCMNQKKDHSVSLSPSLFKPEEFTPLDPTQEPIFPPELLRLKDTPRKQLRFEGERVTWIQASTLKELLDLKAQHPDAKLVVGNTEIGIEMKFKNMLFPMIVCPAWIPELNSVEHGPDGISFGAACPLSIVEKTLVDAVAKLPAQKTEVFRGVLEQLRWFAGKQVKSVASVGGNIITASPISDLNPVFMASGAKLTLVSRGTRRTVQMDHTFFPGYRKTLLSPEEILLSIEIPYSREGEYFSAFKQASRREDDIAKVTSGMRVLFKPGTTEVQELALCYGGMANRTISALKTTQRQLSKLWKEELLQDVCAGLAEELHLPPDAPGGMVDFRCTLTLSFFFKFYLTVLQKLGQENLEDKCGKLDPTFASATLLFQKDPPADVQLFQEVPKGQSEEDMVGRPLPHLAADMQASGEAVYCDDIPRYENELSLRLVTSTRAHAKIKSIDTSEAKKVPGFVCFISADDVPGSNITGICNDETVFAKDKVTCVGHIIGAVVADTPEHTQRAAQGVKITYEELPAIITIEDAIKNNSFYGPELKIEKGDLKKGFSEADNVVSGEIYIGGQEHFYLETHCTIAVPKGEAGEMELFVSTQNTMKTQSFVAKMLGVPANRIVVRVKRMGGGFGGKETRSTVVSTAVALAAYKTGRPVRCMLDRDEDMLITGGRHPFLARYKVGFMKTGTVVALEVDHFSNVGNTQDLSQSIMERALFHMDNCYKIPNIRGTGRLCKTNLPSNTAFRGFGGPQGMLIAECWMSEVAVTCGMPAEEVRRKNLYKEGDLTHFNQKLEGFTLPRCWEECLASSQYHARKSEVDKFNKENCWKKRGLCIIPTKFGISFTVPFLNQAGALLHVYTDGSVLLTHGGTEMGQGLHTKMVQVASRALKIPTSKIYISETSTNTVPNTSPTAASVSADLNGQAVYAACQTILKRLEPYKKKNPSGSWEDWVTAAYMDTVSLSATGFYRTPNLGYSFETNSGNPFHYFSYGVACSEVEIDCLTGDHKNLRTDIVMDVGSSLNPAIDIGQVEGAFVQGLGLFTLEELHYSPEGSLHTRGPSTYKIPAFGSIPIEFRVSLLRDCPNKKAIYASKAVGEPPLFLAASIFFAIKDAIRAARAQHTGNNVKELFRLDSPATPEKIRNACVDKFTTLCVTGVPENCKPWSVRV

Papp at 2 h, 10 µM [1] [×10⁻⁶ cm/s]	pIC50 (Cytochrome P450 2C19)	pIC50 (Cytochrome P450 2C9)	pKi (NADPH oxidase 4)	microsomal CLint at 0.5 µM [2] [µL/min/mg]	microsomal CLint at 0.5 µM [3] [µL/min/mg]	Tmax [4] [min]	half-life [5] [min]	bioavailability [10] [%]	Cmax [14] [ng/mL]	AUC(0-inf) [18] [ng·h/mL]	Compound	other results
39.9	4.89	6.05	6.78	248	96.4						COCCCn1c(CN(C)Cc2ccccc2)c2c(=O)n(-c3ccc(F)cc3Cl)[nH]c2cc1=O	
4.6	5.19	5.39	6.82	78	76.3						CN(Cc1c2c(=O)n(-c3ccccc3Cl)[nH]c2cc(=O)n1Cc1ccncc1)c1ccccc1	pIC50 (Cytochrome P450 3A4): 5.96; pIC50 (Cytochrome P450 2C8): 5.44
79.2			6.43	97.1		15	72	22	575	417	Cc1c2c(=O)n(-c3ccccc3)[nH]c2cc(=O)n1Cc1cccnc1	pKi (NADPH oxidase 2): 5.33; half-life [6]: 42 min; bioavailability [7]: 87%; pKi [8]: < 4.52; AUC(0-inf) [9]: 196 ng·h/mL; Tmax [11]: 4.8 min; QH (Rattus norvegicus): 55 mL/min/kg; Cmax [12]: 678 ng/mL; clearance [13]: 85.2 mL/min/kg; Vd [15]: 2.36 L/kg; Cmax [16]: 271 ng/mL; Tmax [17]: 30 min; AUC(0-inf) [19]: 815 ng·h/mL; half-life [20]: 24 min
35.5			6.94	125	49.3	70.2	182	28	558	3630	Cn1c(COc2ccc(F)cc2)c2c(=O)n(-c3ccccc3Cl)[nH]c2cc1=O	clearance [21]: 12.8 mL/min/kg; half-life [22]: 208 min; Cmax [23]: 30400 ng/mL; AUC(0-inf) [24]: 6530 ng·h/mL; Vd [25]: 0.8 L/kg; CL/F [26]: 48.7 mL/min/kg
